Data reported in ChEMBL document CHEMBL1128504, “Novel, potent, and orally active substance P antagonists: synthesis and antagonist activity of N-benzylcarboxamide derivatives of pyrido[3,4-b]pyridine” (J Med Chem, 1995).

What was measured:
[1] = test system: Cavia porcellus; assay: Percent inhibition of capsaicin-induced plasma extravasation in guinea-pig trachea at 3 mg/kg intravenous administration; assay type: functional
[2] = test system: Cavia porcellus; assay: Inhibition of capsaicin-induced plasma extravasation in guinea-pig trachea on intravenous administration; assay type: functional
[3] = molecular target: Substance-P receptor (Homo sapiens, UniProt P25103); assay: Inhibition of [125I]-BH-Substance P binding to tachykinin receptor 1 in human IM-9 cells; assay type: cell-based
Substance-P receptor, sequence (P25103 whole entry): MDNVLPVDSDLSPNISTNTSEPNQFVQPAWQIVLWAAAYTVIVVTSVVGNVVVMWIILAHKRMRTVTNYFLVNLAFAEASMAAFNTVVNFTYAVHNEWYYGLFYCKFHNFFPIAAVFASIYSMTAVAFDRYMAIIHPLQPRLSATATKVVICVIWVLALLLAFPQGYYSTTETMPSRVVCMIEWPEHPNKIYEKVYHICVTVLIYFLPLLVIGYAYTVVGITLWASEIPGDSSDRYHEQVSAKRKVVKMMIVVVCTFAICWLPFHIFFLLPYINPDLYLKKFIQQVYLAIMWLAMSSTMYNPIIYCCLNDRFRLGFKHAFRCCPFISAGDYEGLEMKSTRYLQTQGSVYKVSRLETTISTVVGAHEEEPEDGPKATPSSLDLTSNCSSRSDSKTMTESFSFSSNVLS

[4] = test system: Cavia porcellus; assay: Inhibition of capsaicin-induced plasma extravasation in guinea-pig trachea on peroral administration; assay type: functional; details: po
Method in brief: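 Male Hartley guinea pigs (n = 6); sample given orally 45 min before pentobarbital 35 mg/kg ip. Capsaicin […] plus Evans' blue 20 mg/kg iv in ethanol-saline (3:7); trachea removed 10 min later after saline perfusion. Dye extracted in acetone-sodium sulfate and read at 620 nm per g tissue. Inhibition calculated relative to blank and control means.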

COc1ccccc1CNCc1c(-c2ccccc2)c2cc(C)c(C)cc2c(=O)n1C
inhibition in vivo at 3 mg/kg [1]: 36.3%

Cn1c(C(=O)NCc2cc(C(F)(F)F)cc(C(F)(F)F)c2)c(-c2ccc(F)cc2)c2cccnc2c1=O
ED50 [2]: 0.48 mg/kg
IC50 [3]: 1.1 nM

COc1ccccc1CNCc1c(-c2ccccc2)c2ccccc2c(=O)n1C
IC50 [3]: 460 nM

Cc1cc2c(-c3ccccc3)c(C(=O)N(C)Cc3cc(C(F)(F)F)cc(C(F)(F)F)c3)n(C)c(=O)c2cc1C
ED50 [2]: 0.49 mg/kg

Cc1cc2c(-c3ccccc3)c(CNCc3cc(C(F)(F)F)cc(C(F)(F)F)c3)n(C)c(=O)c2cc1C
IC50 [3]: 250 nM

Cc1cc(C)cc(CN(C)C(=O)c2c(-c3ccccc3C)c3ccccc3c(=O)n2C)c1
IC50 [3]: 32 nM

CN(Cc1ccccc1Cl)C(=O)Nc1c(-c2ccc(F)cc2)c2ccccc2c(=O)n1C
IC50 [3]: 480 nM

Cc1cc2c(-c3ccccc3)c(NC(=O)N(C)Cc3ccccc3)n(C)c(=O)c2cc1C
inhibition in vivo at 3 mg/kg [1]: 57.3%

Cc1ccccc1-c1c(C(=O)N(C)Cc2cc(C(F)(F)F)cc(C(F)(F)F)c2)n(C)c(=O)c2ccccc12
ED50 [2]: 0.18 mg/kg
ED50 [4]: 0.81 mg/kg

Cc1cc(C)cc(CN(C)C(=O)Nc2c(-c3ccccc3)c3cc(C)c(C)cc3c(=O)n2C)c1
IC50 [3]: 28 nM

CN(Cc1cc(C(F)(F)F)cc(C(F)(F)F)c1)C(=O)c1c(-c2ccc(F)cc2)c2ccccc2c(=O)n1C
ED50 [2]: 0.063 mg/kg
ED50 [4]: 1 mg/kg
IC50 [3]: 0.4 nM

Cc1ccc(-c2c(C(=O)N(C)Cc3cc(C)cc(C)c3)n(C)c(=O)c3ncccc23)cc1
IC50 [3]: 4.4 nM

COc1ccccc1CNC(=O)c1c(-c2ccccc2C)c2ccccc2c(=O)n1C
IC50 [3]: 470 nM

CN(Cc1cc(C(F)(F)F)cc(C(F)(F)F)c1)Cc1c(-c2ccccc2)c2ccccc2c(=O)n1C
IC50 [3]: 600 nM

CN(Cc1cc(C(F)(F)F)cc(C(F)(F)F)c1)C(=O)c1c(-c2ccc(F)cc2)c2cccnc2c(=O)n1C
ED50 [2]: 0.017 mg/kg
ED50 [4]: 0.068 mg/kg
IC50 [3]: 0.21 nM

Cc1cc2c(-c3ccccc3)c(NC(=O)NCc3ccccc3)n(C)c(=O)c2cc1C
IC50 [3]: 140 nM

Cc1cccc(NC(=O)Nc2c(-c3ccccc3)c3cc(C)c(C)cc3c(=O)n2C)c1
IC50 [3]: 840 nM

Cc1ccccc1-c1c(C(=O)NCc2cc(C(F)(F)F)cc(C(F)(F)F)c2)n(C)c(=O)c2ccccc12
ED50 [2]: 1.1 mg/kg

COc1ccccc1CNC(=O)c1c(-c2ccccc2)c2ccccc2c(=O)n1C
IC50 [3]: 860 nM

Cc1cc2c(-c3ccccc3)c(NC(=O)N(C)Cc3cc(C(F)(F)F)cc(C(F)(F)F)c3)n(C)c(=O)c2cc1C
IC50 [3]: 54 nM

COc1ccccc1CN(C)C(=O)c1c(-c2ccc(F)cc2)c2cccnc2c(=O)n1C
ED50 [2]: 0.084 mg/kg

CN(Cc1c(-c2ccccc2)c2ccccc2c(=O)n1C)C(=O)Cc1cc(C(F)(F)F)cc(C(F)(F)F)c1
IC50 [3]: 110 nM

Cc1cc(C)cc(CN(C)C(=O)c2c(-c3ccc(F)cc3)c3cccnc3c(=O)n2C)c1
IC50 [3]: 5.1 nM

Cc1ccc(-c2c(C(=O)N(C)Cc3cc(Cl)cc(Cl)c3)n(C)c(=O)c3ncccc23)cc1
IC50 [3]: 3.4 nM

COc1ccccc1CN(C)Cc1c(-c2ccccc2)c2cc(C)c(C)cc2c(=O)n1C
IC50 [3]: 800 nM

CN(Cc1ccccc1Cl)C(=O)c1c(-c2ccc(F)cc2)c2cccnc2c(=O)n1C
IC50 [3]: 32 nM

Cc1cc2c(-c3ccccc3)c(NC(=O)N(C)Cc3ccccc3Cl)n(C)c(=O)c2cc1C
inhibition in vivo at 3 mg/kg [1]: 58.5%

CN(Cc1cc(C(F)(F)F)cc(C(F)(F)F)c1)C(=O)c1c(-c2ccccc2)c2cccnc2c(=O)n1C
ED50 [2]: 0.027 mg/kg
ED50 [4]: 0.17 mg/kg
IC50 [3]: 0.25 nM

CN(Cc1ccccc1)C(=O)Nc1c(-c2ccccc2)c2ccccc2c(=O)n1C
IC50 [3]: 1100 nM

Cc1ccc(-c2c(C(=O)N(C)Cc3cc(C(F)(F)F)cc(C(F)(F)F)c3)n(C)c(=O)c3ncccc23)cc1 [7-METHYL-8-OXO-5-P-TOLYL-7,8-DIHYDRO-[1,7]NAPHTHYRIDINE-6-CARBOXYLIC ACID (3,5-BIS-TRIFLUOROMETHYL-BENZYL)-METHYL-AMIDE (STRUCTURAL MIX)]
ED50 [4]: 0.11 mg/kg
IC50 [3]: 7 nM

COc1ccccc1CN[C@H]1CCCN[C@H]1c1ccccc1 [CP-99994]
ED50 [2]: 0.017 mg/kg
ED50 [4]: 8.7 mg/kg
